Source: PubChem BioAssay (several laboratories)
Only some compounds are listed: those with a hit (about 5.1% of all), similar ones and a draw of the others.
STAT1 activator = increases IFN-gamma driven STAT1 reporter signal | NIH 3T3 STAT1-luciferase reporter, luminescence; 100% = IFN-gamma alone, no compound | activation (% of control), % at 5.5 µM | 200,000 tested, 2.6% active | AID 932;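 active = activation above the screen-wide mean activation plus 3 SD, cut at about 130% in these data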;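 note: raw ratio to IFN-gamma control signal so 100% means no change and 0% no light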
STAT3 activator = increases IL-6 driven STAT3 reporter signal. U3A cells, IL-6 STAT3-luciferase reporter, luminescence; 100% = signal with IL-6 EC80 alone. activation (% of control), % at 5.6 µM. 190,000 tested, 0.91% active;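 active = activation above the screen-wide mean of compound activation plus 3 SD, cut at about 130% in these data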;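 note: 0% = background luminescence of wells with medium and substrate only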
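Test system: STAT3-luciferase reporter U3A cells; Detection: reporter luminescence signal; Times: 1 h compound pre-exposure, 6 h IL-6 stimulation, 37 °C; Benchmarks: IL-6-only high control; Also added: IL-6 stimulus at 33 ng/mL final.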
STAT1 blocker = inhibitors of IFN-gamma induced STAT1 signaling | NIH 3T3 STAT1-luciferase reporter, luminescence | inhibition, % at 5.5 µM | 200,000 tested, 0.35% active;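 active = inhibition above a set limit, the mean inhibition across all tested compounds plus 3 SD, cut at about 34% in these data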;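 note: 0% = IFN-gamma with DMSO and 100% = IFN-gamma with 300 µM nifuroxazide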
APP 5'UTR act = activates APP 5'UTR luciferase reporter; SH-SY5Y APP 5'UTR luciferase reporter, luminescence; zero percent = DMSO vehicle wells; activation, % at 2 µM; 190,000 tested, 1% active;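 active = activation above a set limit, based on mean plus 3 SD of controls, cut at about 140% in these data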
STAT3 inh-1 = STAT3 signaling inhibition | U3A cells, IL-6 STAT3-luciferase reporter, luminescence; host cell line lacks STAT1 | inhibition, % at 5.5 µM | 190,000 tested, 0.89% active;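 active = inhibition above the mean inhibition across all screened compounds plus 3 SD, cut at about 44% in these data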;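 note: 0% = DMSO only wells and 100% = 100 µM nifuroxazide control wells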
NF-kB expr up = raises NF-kB expression in human neuronal cells | NF-kB reporter expression; stronger effect = higher value | fold change at 12.5 µM | 190,000 tested, 1.6% active; in the data active = fold change above about 3.3
STAT3 inh-2 = STAT3 inhibition, confirmation assay | inhibition, % at 5.7 µM | AID 1265 | shares compounds with STAT3 inh-1 | 1,200 tested, 45% active | U3A cells, IL-6 STAT3 luciferase reporter, luminescence; cell line lacks STAT1;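 active = inhibition above the hit cutoff computed for the primary STAT3 screen, cut at about 44% in these data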;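 note: 0% = IL-6 plus DMSO and 100% = IL-6 plus nifuroxazide control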
NFkB inh 2 = counter-screen for STAT3 inhibitors: NF-kappaB inhibition; shares compounds with STAT3 inh-1; HEK293T NF-kB luciferase reporter, TNF-alpha induced; inhibition, % at 5.7 µM; 1,200 tested, 36% active; AID 1308;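 active = inhibition above the mean of solvent-only control wells plus 3 SD, cutoff set per campaign, cut at about 13% in these data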;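 note: 0% = TNF-alpha with DMSO and 100% = TNF-alpha with MG high control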
STAT1 inh 2 = counter-screen for STAT3 inhibitors: STAT1 inhibition | inhibition, % at 5.7 µM | NIH 3T3 STAT1-luciferase reporter, IFN-gamma induced, luminescence | 1,200 tested, 27% active | shares compounds with STAT3 inh-1;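 active = inhibition above the mean plus 3 SD of solvent-only control wells, limit set per screening run, cut at about 16% in these data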;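 note: 0% = DMSO with IFN-gamma and 100% = nifuroxazide control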
Starred values were filed as active, the others as inactive; / = no result given.

SMILES	STAT1 activator	STAT3 activator	STAT1 blocker	APP 5'UTR act	STAT3 inh-1	NF-kB expr up	STAT3 inh-2	NFkB inh 2	STAT1 inh 2
Cc1ccc(-c2cnc(NC(=O)c3cccc(Br)c3)s2)c(C)c1	108	107	-9	4	0	1.3	/	/	/
COc1cc(C(=O)NCC(=O)N/N=C(C)\C=C\c2ccccc2)cc(OC)c1OC	93	77	6	-5	31	1.1	/	/	/
Brc1ccc(-c2nc(-c3ccccn3)no2)o1	67	41	36*	92	75*	2.7	33	-4	-48
CC1CCc2c(sc(N)c2C(=O)OC(C)C)C1 (centres undefined)	101	107	-1	-19	-7	0.97	/	/	/
Cc1ccc(C(=O)Oc2ccccc2N2C(=O)C3CCCCC3C2=O)cc1 (centres undefined)	96	60	4	5	54*	1.2	38	-1	6
CCc1ccc(C(=O)COc2ccc(NC(C)=O)cc2)cc1	97	97	3	8	0	1.4	/	/	/
CCOC(=O)C1(C(=O)OCC)CC1c1ccccc1 (centres undefined)	94	108	7	7	-4	0.94	/	/	/
O=C(CCl)Nc1cc(-c2ccccc2)nn1-c1ccccc1	90	62	11	-4	48*	3	29	-7	-24
CCOc1ccc(S(=O)(=O)N2CCN(c3ccccc3OC)CC2)c2cccnc12	88	100	13	6	4	0.81	/	/	/
Cc1ccc(/C=C/c2nnc(-c3cccs3)o2)cc1	91	52	10	2	64*	5.2*	24	-9	-40
Cc1cc(-c2cn3ccccc3n2)c(C)n1-c1ccccc1	100	55	0	176*	58*	2.6	21	-18	-83
O=C(CSc1ccc2c(c1)OCCO2)Nc1cccnc1	98	91	2	2	12	0.89	/	/	/
Cc1ccccc1N/C=C/C(=C(C#N)C#N)N(C)C	109	97	-6	-9	12	0.99	/	/	/
O=C(Nc1ccc(-c2nc3ccccc3o2)cc1)c1ccc(N2C(=O)C3C4C=CC(C4)C3C2=O)cc1 (centres undefined)	91	38	7	/	74*	1.1	68*	17*	-11
C#CCSc1nnc(-c2sc(-c3ccccc3)nc2C)n1C	108	96	-8	11	10	1.1	/	/	/
Cc1nc2ccccc2cc1OCc1ccc(Cl)cc1	89	46	12	/	71*	1.2	80*	13*	4
COC(=O)c1ccc(-c2nc3ccc(C)cc3o2)cc1	120	47	-22	25	68*	7*	43	-30	-82
Clc1ccccc1-c1nnc(-c2ccc3c(c2)OCO3)o1	111	66	-14	125	44*	7.4*	11	-26	-106
Fc1ccc(Sc2ccccc2CNC2=NCCN2)cc1	88	63	13	14	46*	1.3	29	-7	13
NS(=O)(=O)c1ccc(CCNC(=O)c2ccc3nc4ccc(Cl)cc4c(=O)n3c2)cc1	99	100	3	-3	5	1.1	/	/	/
C/C(=N\NC(=O)c1ccc(Cl)cc1)c1cccs1	75	52	26	128	59*	5.4*	18	-13	-65
CCOc1ccc(NS(=O)(=O)c2cc(NC(=O)c3ccc(C)cc3)ccc2Cl)cc1	108	115	-9	-87	-17	1	/	/	/
CCCc1nnc(SCC(=O)N2CCCC2)n1Cc1ccco1	98	98	1	23	6	1.1	/	/	/
COc1ccc2cc3cc(C(=O)Nc4cc(OC)c(OC)c(OC)c4)oc3nc2c1	100	64	0	-5	46*	0.32	33	8	-17
CC(c1ccon1)N(C)Cc1cn(C)nc1-c1cccc(Cl)c1 (centres undefined)	103	107	-5	-3	-3	0.97	/	/	/
SMILES	STAT1 activator	STAT3 activator	STAT1 blocker	APP 5'UTR act	STAT3 inh-1	NF-kB expr up	STAT3 inh-2	NFkB inh 2	STAT1 inh 2
CC(C)Cn1c(N)c(C(=O)CSc2ccccc2)c(=O)n(C)c1=O	99	62	1	-1	45*	1	44*	-4	-1
C/C(=N/NC(=O)c1cc(C(C)C)[nH]n1)c1cccs1	102	61	-2	108	51*	3.4*	7	-26	-64
O=C1CC(c2ccccc2)=Nc2ccccc2N1	96	94	4	0	8	1.6	/	/	/
Cn1c(CN2CCCCC2)nc2cc(NC(=O)c3cccc(Br)c3)ccc21	100	49	0	23	63*	1.1	51*	12	-8
Cc1cc(C)c(C#N)c(SCc2nnc(-c3ccccc3)o2)n1	89	46	12	44	67*	0.23	12	-3	-86
O=C(COc1ccccc1)Nc1ccc(-c2nnc(-c3ccco3)o2)cc1	125	100	-27	31	3	1.8	/	/	/
Cc1cc(C(=O)CSc2nnc(N)s2)c(C)n1Cc1cccs1	111	57	-12	136*	51*	2.7	36	8	-46
CCc1ccc(-c2nc(-c3ccncc3)no2)cc1	116	58	-18	168*	57*	3.4*	29	-14	-99
CCC/C(=N\NC(=O)c1csc(C)c1C)c1cccs1	118	108	-20	45	-3	1.8	/	/	/
CCOC(=O)c1cc(C(=O)OCC)cc(-n2cc(O)c(C(=O)OCC)n2)c1	87	88	14	-7	18	0.7	/	/	/
C/C(N)=C(/C#N)C(=O)COC(=O)CNS(=O)(=O)c1ccc(F)c(F)c1F	97	104	2	-9	4	0.87	/	/	/
Cc1ccc(OCCCC(=O)Nc2nc3ccccc3[nH]2)cc1	111	99	-10	-5	6	1.3	/	/	/
CCCOc1ccc(Cn2cnc3ccccc32)cc1	87	63	15	-2	48*	0.68	29	-1	7
O=C(NCc1ccccn1)C(=O)Nc1ccccc1	125	98	-29	73	5	3.1	/	/	/
